In data set [1] the target is T1, Transient receptor potential cation channel subfamily V member 1 (Homo sapiens, UniProt Q8NER1). Kind of data set: Antagonist activity at human recombinant TRPV1 expressed in human 1321N1 cells assessed as inhibition of capsaicin-induced calcium influx by FLIPR assay. Format: functional, cell-based. The gist of the method: (§1)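 Ca2+ influx in 1321N1 cells stably expressing recombinant human or rat TRPV1, grown to confluency, loaded with fluo-4 AM (2 µM in D-PBS) 1–2 h at 23 °C, washed. Compound (11-point half-log range, D-PBS) added at 10 s, capsaicin 3 min later. FLIPR fluorescence read over 240 s; peak increase minus baseline as % of 0.05 µM capsaicin control; four-parameter logistic fit for IC50; mean of ≥2 experiments in triplicate.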
T1 sequence (Q8NER1 whole entry): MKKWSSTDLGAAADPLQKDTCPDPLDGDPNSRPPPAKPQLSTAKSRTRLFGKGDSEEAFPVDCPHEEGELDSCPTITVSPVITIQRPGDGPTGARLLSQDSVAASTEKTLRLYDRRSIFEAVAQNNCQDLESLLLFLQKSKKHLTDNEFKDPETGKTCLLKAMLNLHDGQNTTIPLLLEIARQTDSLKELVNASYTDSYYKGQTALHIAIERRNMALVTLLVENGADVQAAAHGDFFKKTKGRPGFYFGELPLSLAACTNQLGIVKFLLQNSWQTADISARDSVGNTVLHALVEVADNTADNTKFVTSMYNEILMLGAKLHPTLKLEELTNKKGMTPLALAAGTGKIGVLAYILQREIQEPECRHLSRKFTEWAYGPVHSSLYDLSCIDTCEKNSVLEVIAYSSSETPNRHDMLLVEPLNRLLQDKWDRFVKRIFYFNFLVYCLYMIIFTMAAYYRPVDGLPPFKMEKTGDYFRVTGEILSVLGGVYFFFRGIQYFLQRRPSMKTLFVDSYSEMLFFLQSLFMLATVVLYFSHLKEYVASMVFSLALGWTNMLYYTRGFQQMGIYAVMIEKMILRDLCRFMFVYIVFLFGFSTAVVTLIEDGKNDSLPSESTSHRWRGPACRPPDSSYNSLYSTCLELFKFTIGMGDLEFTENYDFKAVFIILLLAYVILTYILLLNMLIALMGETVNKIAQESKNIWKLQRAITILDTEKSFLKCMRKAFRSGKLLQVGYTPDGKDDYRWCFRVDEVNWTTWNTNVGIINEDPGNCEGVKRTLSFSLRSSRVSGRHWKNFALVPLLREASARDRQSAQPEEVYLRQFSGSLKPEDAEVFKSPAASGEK

Data set [2] is described as follows: Ratio of drug level in brain to plasma in po dosed Sprague-Dawley rat. It is filed as ADME, organism-based. Summed up: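 Male Sprague–Dawley rats (200–320 g), group-housed with free food and water, fasted 16 h before oral dosing. Compound given po in 10% ethanol, 20% polysorbate-80 and 70% PEG-400. Drug concentrations in brain and plasma were expressed as a [brain]:[plasma] ratio.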

In data set [3] the test system is Rattus norvegicus. Kind of data set: Analgesic activity against complete Freund's adjuvant-induced thermal hyperalgesia in po dosed Sprague-Dawley rat assessed as paw withdrawal latency. It is filed as functional. Summed up: (§2)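 Male Sprague–Dawley rats (200–320 g), food withdrawn 16 h before oral dosing. Right hindpaw injected with 150 µL of 50% CFA in saline. Thermal hyperalgesia measured 48 h later as radiant-heat paw withdrawal on a 30 °C glass surface after 30 min habituation. Vehicle: 10% ethanol, 20% polysorbate-80, 70% PEG-400. Single-dose testing used 30 µmol/kg po, n = 6/group, versus vehicle.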

For data set [4], the system named is Rattus norvegicus. Kind of data set: Antinociceptive activity against hyperalgesia in po dosed rat Chung neuropathic pain model. It is filed as functional.
The subject of data set [5] is Rattus norvegicus. The data set is described as follows: Analgesic activity against complete Freund's adjuvant-induced thermal hyperalgesia in Sprague-Dawley rat assessed as paw withdrawal latency at 30 umol/kg, po. Format: functional. The gist of the method:
as §2

Data set [6] in a line: Plasma concentration in po dosed Sprague-Dawley rat after 1 hr. It is filed as ADME, organism-based.
Data set [7] deals with T1, Transient receptor potential cation channel subfamily V member 1. Kind of data set: Antagonist activity at human recombinant TRPV1 expressed in human 1321N1 cells assessed as inhibition of N-arachidonoyl-dopamine-induced calcium influx by FLIPR assay. Format: functional, cell-based. Summed up: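 FLIPR fluo-4 Ca2+ influx in 1321N1 cells stably expressing human TRPV1, with 3 µM NADA as the stimulus. Compound is added before agonist challenge. Peak fluorescence increase over baseline is fit to a four-parameter logistic curve to give IC50.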

Data set [8] shares this target. Kind of data set: Antagonist activity at human recombinant TRPV1 expressed in human 1321N1 cells assessed as inhibition of pH 5.5-induced calcium influx by FLIPR assay. Format: functional, cell-based. The gist of the method: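 Fluo-4 FLIPR Ca2+ assay in 1321N1 cells stably expressing human TRPV1, stimulated by low pH (pH 5.5) after compound preincubation. Peak fluorescence rise minus baseline is fit by a four-parameter logistic equation to give IC50.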

Data set [9] concerns the target Transient receptor potential cation channel subfamily V member 1 (Rattus norvegicus, UniProt O35433). The data set is described as follows: Antagonist activity at rat TRPV1 expressed in human 1321N1 cells assessed as inhibition of capsaicin-induced calcium influx by FLIPR assay. It is filed as functional, cell-based. The gist of the method:
as §1

For data set [10], the species on record is Rattus norvegicus. Kind of data set: Nocifensive activity against capsaicin-induced neuropathic pain in rat. Format: functional.
The subject of data set [11] is Rattus norvegicus. Kind of data set: Analgesic activity against complete Freund's adjuvant-induced mechanical allodynia in po dosed Sprague-Dawley rat. Format: functional.
The species named for data set [12] is Rattus norvegicus. Kind of data set: Analgesic activity against capsaicin-induced secondary mechanical allodynia in rat. Format: functional.
Data set [13] is filed under the species Rattus norvegicus. The data set is described as follows: Analgesic activity against monosodium iodoacetate-induced osteoarthritis in rat. Format: functional.
The species entered for data set [14] is Rattus norvegicus. The data set is described as follows: Analgesic activity against skin incision-induced acute thermal hyperalgesia in Sprague-Dawley rat. It is filed as functional. Summed up:
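Under halothane (2–3%) anesthesia, a left hind paw plantar incision was made aseptically in male Sprague–Dawley rats. Rats recovered 2 h before thermal hyperalgesia testing.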

The species entered for data set [15] is Rattus norvegicus. Kind of data set: Analgesic activity against gamma carrageenan-induced thermal hyperalgesia in Sprague-Dawley rat. It is filed as functional. The gist of the method: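 Male Sprague–Dawley rats (200–320 g) received 100 µL of 1% carrageenan in saline into the right hindpaw plantar surface. Thermal hyperalgesia was tested 2 h later by radiant heat to the plantar surface in Plexiglass cubicles on a 30 °C glass floor, after 30 min habituation.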

Data set [16] can be described thus: Aqueous solubility of the compound. Format: physicochemical. The note with it: buffer.
Data set [17] is described as follows: Apparent permeability across human Caco-2 cell membrane. It is filed as ADME, cell-based.
A short description of data set [18]: Solubility in PEG-400. Format: physicochemical. Summed up:
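Solubility was measured in PEG-400 as an organic vehicle.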

A short description of data set [19]: Oral bioavailability in Sprague-Dawley rat. The note with it: in vivo. Format: ADME, organism-based.
A short description of data set [20]: Half-life in po dosed Sprague-Dawley rat. Format: ADME, organism-based. The note with it: in vivo.
For data set [21], the target named is Voltage-gated inwardly rectifying potassium channel KCNH2 (Homo sapiens, UniProt Q12809). The data set is described as follows: Inhibition of human ERG.
Sequence of Voltage-gated inwardly rectifying potassium channel KCNH2 (Q12809 whole entry): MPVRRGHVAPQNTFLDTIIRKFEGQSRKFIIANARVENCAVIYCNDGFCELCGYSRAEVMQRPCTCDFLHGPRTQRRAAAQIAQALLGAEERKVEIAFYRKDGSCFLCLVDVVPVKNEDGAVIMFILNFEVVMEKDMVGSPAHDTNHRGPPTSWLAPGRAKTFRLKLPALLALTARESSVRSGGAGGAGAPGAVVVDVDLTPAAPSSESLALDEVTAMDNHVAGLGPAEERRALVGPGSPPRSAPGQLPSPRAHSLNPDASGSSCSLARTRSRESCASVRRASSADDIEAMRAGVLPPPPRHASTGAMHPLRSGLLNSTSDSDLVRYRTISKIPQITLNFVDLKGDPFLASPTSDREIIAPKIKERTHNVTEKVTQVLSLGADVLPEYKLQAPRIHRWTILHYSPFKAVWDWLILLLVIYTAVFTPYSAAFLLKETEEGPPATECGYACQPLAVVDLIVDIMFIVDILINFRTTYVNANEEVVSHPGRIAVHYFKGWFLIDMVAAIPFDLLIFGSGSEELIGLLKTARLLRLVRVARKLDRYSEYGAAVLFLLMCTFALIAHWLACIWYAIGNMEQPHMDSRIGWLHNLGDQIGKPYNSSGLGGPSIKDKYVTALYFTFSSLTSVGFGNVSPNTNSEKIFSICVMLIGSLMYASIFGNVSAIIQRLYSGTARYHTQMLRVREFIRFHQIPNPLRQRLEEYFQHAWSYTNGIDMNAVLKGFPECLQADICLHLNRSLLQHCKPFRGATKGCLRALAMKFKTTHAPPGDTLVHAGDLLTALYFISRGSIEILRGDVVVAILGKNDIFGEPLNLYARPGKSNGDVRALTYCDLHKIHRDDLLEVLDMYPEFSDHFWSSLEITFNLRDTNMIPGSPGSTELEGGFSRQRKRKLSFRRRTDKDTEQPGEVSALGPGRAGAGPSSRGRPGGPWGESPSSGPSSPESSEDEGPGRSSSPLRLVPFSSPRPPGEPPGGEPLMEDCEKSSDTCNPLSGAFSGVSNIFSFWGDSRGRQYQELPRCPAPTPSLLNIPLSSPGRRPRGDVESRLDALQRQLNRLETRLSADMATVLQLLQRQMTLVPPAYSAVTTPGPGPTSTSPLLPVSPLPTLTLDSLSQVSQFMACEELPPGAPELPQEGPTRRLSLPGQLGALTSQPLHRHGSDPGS

Values after ≈ are worked out from the molar mass of the structure shown. Bounds are passed on as bounds.

Sequence of Transient receptor potential cation channel subfamily V member 1 (Rattus norvegicus, UniProt O35433) (O35433 whole entry): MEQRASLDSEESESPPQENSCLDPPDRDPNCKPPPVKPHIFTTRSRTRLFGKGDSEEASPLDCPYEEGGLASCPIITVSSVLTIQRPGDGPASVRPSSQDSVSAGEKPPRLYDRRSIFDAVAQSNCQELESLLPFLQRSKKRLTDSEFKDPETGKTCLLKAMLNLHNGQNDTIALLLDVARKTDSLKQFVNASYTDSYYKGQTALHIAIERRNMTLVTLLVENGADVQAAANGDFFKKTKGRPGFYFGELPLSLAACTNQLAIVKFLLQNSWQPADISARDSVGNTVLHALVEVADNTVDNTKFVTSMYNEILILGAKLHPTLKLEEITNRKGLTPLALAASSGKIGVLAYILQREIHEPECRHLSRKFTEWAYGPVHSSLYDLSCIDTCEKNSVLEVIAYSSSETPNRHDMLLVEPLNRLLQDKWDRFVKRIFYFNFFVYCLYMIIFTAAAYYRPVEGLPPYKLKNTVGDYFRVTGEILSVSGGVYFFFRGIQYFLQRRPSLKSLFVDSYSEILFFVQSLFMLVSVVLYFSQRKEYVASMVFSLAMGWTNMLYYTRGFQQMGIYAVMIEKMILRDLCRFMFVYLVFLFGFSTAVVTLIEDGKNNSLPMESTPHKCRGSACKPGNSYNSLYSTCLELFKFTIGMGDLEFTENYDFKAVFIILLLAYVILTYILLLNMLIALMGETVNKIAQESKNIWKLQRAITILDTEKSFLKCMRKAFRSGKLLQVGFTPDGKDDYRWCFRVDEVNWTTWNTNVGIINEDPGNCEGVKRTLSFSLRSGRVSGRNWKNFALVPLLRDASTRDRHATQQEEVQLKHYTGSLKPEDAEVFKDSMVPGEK

As to `CC(C)(C)c1ccc(NC(=O)c2ccc(-c3ccccn3)cc2)cc1`, in data set [1], the IC50 worked out at 0.042 µM.

Regarding `CC(C)(C)c1ccc(NC(=O)N2CCN(c3ncccc3Cl)CC2)cc1`, the Kp in data set [2] was 5. The 50% effective dose (ED50) with Rattus norvegicus [3] and in the data set with Rattus norvegicus [4] was 8 µmol/kg throughout.

For the compound `O=C(Nc1ccc(S(=O)(=O)C(F)(F)F)cc1)C1=CCN(c2ncccc2C(F)(F)F)CC1`, the half-maximal inhibitory concentration (IC50) is 0.024 µM in data set [1], 0.0202 µM in data set [7], 0.014 µM in data set [8] and 0.017 µM in [9]. The Kp in data set [2] was determined as 1.5. In addition, the ED50 in the data set with Rattus norvegicus [3] was 12 µmol/kg; in the data set with Rattus norvegicus [4] it was > 300 µmol/kg; in the data set listed under Rattus norvegicus [10] it was 10 µmol/kg; in the data set on Rattus norvegicus [11], 76 µmol/kg; in the data set filed under Rattus norvegicus [12], 40 µmol/kg; in the data set filed under Rattus norvegicus [13] it was 8 µmol/kg. In addition, the ED50 in the data set filed under Rattus norvegicus [14] turned out to be 20 µmol/kg; in the data set listed under Rattus norvegicus [15], 25 µmol/kg. For the same compound, the Efficacy in the data set with Rattus norvegicus [5] turned out to be 58%. For the same compound, the concentration at 1 h in data set [6] is 0.2 µg/mL. Also, the solubility is 0.033 µg/mL (≈ 6.88e-05 mM) in [16] and > 100 mg/mL in data set [18]. Besides, the Papp in data set [17] was determined as 285 nm/s.

On to `CC(C)(C)c1ccc(NC(=O)C2=CCN(c3ncccc3Cl)CC2)cc1`, for which the IC50 in data set [1] was found to be 0.01 µM.

In the case of `COc1cccc(NC(=O)c2ccc(-c3ccccc3)cc2)c1`, the IC50 in [1] is 0.147 µM.

Consider `O=C(Nc1ccc(Cl)c(F)c1)C1=CCN(c2ncccc2Cl)CC1`, for which the IC50 in data set [1] was determined as 0.078 µM.

On to `O=C(Nc1ccc(Cl)cc1)C1=CCN(c2ncccc2Cl)CC1`, for which the IC50 in data set [1] was 0.033 µM. The compound further gave a bioavailability in data set [19] of 16%. Moreover, the half-life in data set [20] was 1.7 h. Moreover, in data set [21], the outcome was Active.

Turning to `CC(C)(C)c1ccc(NC(=O)C2=CCN(c3ccccc3F)CC2)cc1`, in data set [1], the concentration for half-maximal inhibition (IC50) came out at 0.265 µM.

Turning to `O=C(Nc1ccc(Cl)cc1)C1=CCN(c2ncccc2C(F)(F)F)CC1`, the IC50 in [1] came out at 0.019 µM. The Efficacy in the data set with Rattus norvegicus [5] was determined as 40%.

Regarding `O=C(Nc1ccc(S(=O)(=O)C(F)(F)F)cc1)C1=CCN(c2ncccc2F)CC1`, in [1], the IC50 came to 0.067 µM. The Efficacy in the data set with Rattus norvegicus [5] is reported as 51%. Further, the concentration at 1 h in data set [6] is 0.9 µg/mL.

For the compound `O=C(Nc1ccc(S(=O)(=O)C(F)(F)F)cc1)C1=CCN(c2nccs2)CC1`, the IC50 in data set [1] was found to be 0.095 µM. Besides, in the data set with Rattus norvegicus [5], the Efficacy amounted to 37%. The compound also came in with a concentration at 1 h in data set [6] of 2.1 µg/mL.

In the case of `CC(C)(C)c1ccc(NC(=O)C2=CCN(c3ncccc3C#N)CC2)cc1`, in [1], the IC50 was found to be 0.078 µM.

Take `CC(C)(C)c1ccc(NC(=O)C2=CCN(c3ccccn3)CC2)cc1`: in data set [1], the IC50 came out at 0.027 µM.

On to `CC(C)(C)c1ccc(NC(=O)C2=CCN(c3ncccc3F)CC2)cc1`, for which, in data set [1], the IC50 is 0.019 µM.

As for `CC(C)(C)c1ccc(NC(=O)C2=CCN(c3nccs3)CC2)cc1`, in [1], the IC50 turned out to be 0.014 µM.

Consider `O=C(Nc1ccc(Cl)c(Cl)c1)C1=CCN(c2ncccc2Cl)CC1`, for which the IC50 in [1] is 0.124 µM.

As for `O=C(Nc1ccc(Cl)cc1C(F)(F)F)C1=CCN(c2ncccc2Cl)CC1`, in [1], the IC50 amounted to 2.75 µM.

As to `CC(C)(C)c1ccc(NC(=O)C2=CCN(c3ncccn3)CC2)cc1`, in data set [1], the half-inhibitory concentration (IC50) was 0.01 µM.

`CC(C)(C#N)c1ccc(NC(=O)C2=CCN(c3ncccc3C(F)(F)F)CC2)cc1`: the concentration for half-maximal inhibition (IC50) in [1] stood at 0.041 µM. For the same compound, the Efficacy in the data set with Rattus norvegicus [5] turned out to be 25%.

`CC(C)(C)c1ccc(NC(=O)C2CCN(c3ncccc3Cl)CC2)cc1`: the IC50 in data set [1] was determined as 0.196 µM.

For `CC(C)(C)c1ccc(NC(=O)C2=CCN(c3ncccc3C(F)(F)F)CC2)cc1`, the IC50 in [1] came to 0.006 µM. Moreover, in the data set on Rattus norvegicus [5], the Activity is 28%.

`O=C(Nc1cccc2[nH]ncc12)N[C@@H]1CCc2cc(N3CCCCC3)ccc21`: the IC50 in data set [1] came out at 0.014 µM; in [9], 0.03 µM. Besides, in data set [2], the concentration ratio (Kp) is 0.008. Further, the ED50 in the data set on Rattus norvegicus [3] was 12 µmol/kg; in the data set on Rattus norvegicus [4] it was > 300 µmol/kg; in the data set listed under Rattus norvegicus [10] it was 10 µmol/kg; in the data set with Rattus norvegicus [11], 300 µmol/kg; in the data set filed under Rattus norvegicus [12], 165 µmol/kg; in the data set filed under Rattus norvegicus [13], 280 µmol/kg.

For the compound `O=C(Nc1ccc(S(=O)(=O)C(F)(F)F)cc1)C1=CCN(c2ncccn2)CC1`, the IC50 in [1] was 0.044 µM. The Efficacy in the data set on Rattus norvegicus [5] stood at 53%. The concentration at 1 h in [6] worked out at 0.38 µg/mL.

As to `O=C(Nc1ccc(C(F)(F)F)cc1)C1=CCN(c2ncccc2C(F)(F)F)CC1`, the IC50 in [1] stood at 0.008 µM. The Efficacy in the data set with Rattus norvegicus [5] amounted to 35%.

Regarding `O=C(Nc1ccc(S(=O)(=O)C(F)(F)F)cc1)C1=CCN(c2ncccc2Cl)CC1`, the half-maximal inhibitory concentration (IC50) in [1] stood at 0.041 µM. The Efficacy in the data set on Rattus norvegicus [5] came out at 63%. The concentration at 1 h in data set [6] was 0.28 µg/mL.

`O=C(Nc1ccc(Cl)cc1F)C1=CCN(c2ncccc2Cl)CC1`: the IC50 in data set [1] was 0.618 µM.

For the compound `O=C(Nc1ccc(C(F)(F)F)nc1)C1=CCN(c2ncccc2C(F)(F)F)CC1`, in data set [1], the IC50 turned out to be 0.042 µM. The Efficacy in the data set with Rattus norvegicus [5] is reported as 61%. Besides, the bioavailability in data set [19] worked out at 3%.

For the compound `Cc1cccnc1N1CC=C(C(=O)Nc2ccc(S(=O)(=O)C(F)(F)F)cc2)CC1`, the 50% inhibitory concentration (IC50) in [1] was found to be 0.035 µM. In addition, in the data set on Rattus norvegicus [5], the Efficacy worked out at 53%. Further, the concentration at 1 h in data set [6] was determined as 0.96 µg/mL.
